Converted amounts (≈) assume the structure as drawn. The source made the active and inactive calls. No cut-off for these calls is given here.
What was measured:
[1] = biological target: T1, Thymidylate kinase (Homo sapiens) (UniProt P23919); experiment: Competitive inhibition of human TMPK at 1 mM by Lineweaver-Burk analysis
T1 sequence (whole entry): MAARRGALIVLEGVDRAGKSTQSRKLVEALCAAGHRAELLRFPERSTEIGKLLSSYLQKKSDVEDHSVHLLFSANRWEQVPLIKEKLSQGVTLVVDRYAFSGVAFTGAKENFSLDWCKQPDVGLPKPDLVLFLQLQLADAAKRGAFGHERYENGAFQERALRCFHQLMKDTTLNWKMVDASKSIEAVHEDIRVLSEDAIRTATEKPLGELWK
Procedure, shortened: (§1)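 Coupled spectrophotometric assay at 334 nm (NADH oxidation via pyruvate kinase/lactate dehydrogenase/NDP kinase). Buffer 50 mM Tris-HCl pH 7.4, 50 mM KCl, 2 mM MgCl2, 0.2 mM NADH, 1 mM phosphoenolpyruvate. ATP 0.5 mM and dTMP 0.05 mM held fixed; analogue 0.003–1.5 mM.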

[2] = biological target: T2, Thymidylate kinase (Mycobacterium tuberculosis, UniProt P9WKE1); experiment: Competitive inhibition of Mycobacterium tuberculosis TMPK by Lineweaver-Burk analysis; procedure, shortened: as §1
T2 sequence (P9WKE1 whole entry): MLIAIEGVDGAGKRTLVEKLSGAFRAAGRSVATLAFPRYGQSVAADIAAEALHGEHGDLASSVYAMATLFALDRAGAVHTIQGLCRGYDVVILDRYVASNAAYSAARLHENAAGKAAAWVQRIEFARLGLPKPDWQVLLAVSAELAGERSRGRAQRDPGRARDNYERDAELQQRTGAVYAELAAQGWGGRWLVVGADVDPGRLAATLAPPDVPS

[3] = Selectivity index, ratio of Ki for human TMPK to Ki for Mycobacterium tuberculosis TMPK
[4] = Antimycobacterial activity against Mycobacterium bovis BCG 1173P2 after 8 days by resazurin reduction assay; format: functional, Mycobacterium bovis BCG str. Pasteur 1173P2; conditions: Mycobacterium tuberculosis variant bovis BCG, 192 h
Procedure, shortened: (§2)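 M. bovis BCG 1173P2 grown in 7H9 Middlebrook broth with 0.2% glycerol and 0.5% Tween-80. Compounds tested as serial 2-fold dilutions, with bacteria at 10^5 per mL. Incubated at 37 °C in humidified normal air for 8 days. Resazurin 0.01% (wt/vol) then added, followed by overnight incubation at 37 °C. Growth read as the OD difference 570 minus 630 nm (blue-to-pink change).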

[5] = system: Mycobacterium bovis BCG str. Pasteur 1173P2; experiment: Antimycobacterial activity against Mycobacterium bovis BCG 1173P2 at 25 ug/mL after 8 days by resazurin reduction assay; format: functional; procedure, shortened: as §2
[6] = biological target: T1, Thymidylate kinase (Homo sapiens); experiment: Competitive inhibition of human TMPK at 0.05 mM by Lineweaver-Burk analysis; procedure, shortened: as §1
[7] = biological target: T3, Thymidylate kinase (Mycobacterium tuberculosis) (UniProt P9WKE1); experiment: Competitive inhibition of Mycobacterium tuberculosis TMPK at 0.05 mM by Lineweaver-Burk analysis; procedure, shortened: as §1
T3 sequence (whole entry): T2 sequence (P9WKE1 whole entry)

[8] = biological target: T4, Thymidylate kinase (Homo sapiens, UniProt P23919); experiment: Competitive inhibition of human TMPK by Lineweaver-Burk analysis; procedure, shortened: as §1
T4 sequence (P23919 whole entry): T1 sequence (whole entry)

SMILES | Ki [2] [µM] | also measured
Cc1cn([C@H]2C[C@H](n3cc(Cc4ccccc4)nn3)[C@@H](CO)O2)c(=O)[nH]c1=O | 2.7 | inhibition [1]: inactive; Ratio Ki [3]: > 100
Cc1cn([C@H]2C[C@H](n3cc(-c4ccccc4)nn3)[C@@H](CO)O2)c(=O)[nH]c1=O | 4.2 | 
Cc1cn([C@@H]2C[C@H](O)[C@@H](Cn3cc(-c4ccc(Cl)cc4)nn3)O2)c(=O)[nH]c1=O | 9 | 
Cc1cn([C@H]2C[C@H](Nc3nnnn3-c3ccc(Cl)c(C(F)(F)F)c3)[C@@H](CO)O2)c(=O)[nH]c1=O | 45 | 
Cc1cn([C@H]2C[C@H](O)[C@@H](CNC(=S)Nc3ccc(Cl)c(C(F)(F)F)c3)O2)c(=O)[nH]c1=O | 14.5 | 
Cc1cn([C@H]2C[C@H](O)[C@@H](Cn3cc(-c4ccc(Cl)cc4)nn3)O2)c(=O)[nH]c1=O | 201 | 
Cc1cn([C@@H]2C[C@H](N=[N+]=[N-])[C@@H](CO)O2)c(=O)[nH]c1=O | 6 | 
Cc1cn([C@H]2C[C@H](n3cc(-c4ccc(Cl)cc4)nn3)[C@@H](CO)O2)c(=O)[nH]c1=O | 2.1 | 
Cc1cn([C@H]2C[C@H](O)[C@@H](CNc3nnnn3-c3ccc(Cl)c(C(F)(F)F)c3)O2)c(=O)[nH]c1=O | 73 | 
Cc1cn([C@H]2C[C@H](N=[N+]=[N-])[C@@H](CO)O2)c(=O)[nH]c1=S | ≥ 100 | 
Cc1cn([C@@H]2C[C@H](O)[C@@H](CNC(=S)Nc3ccc(Cl)c(C(F)(F)F)c3)O2)c(=O)[nH]c1=S | 0.17 | MIC99 [4]: 25 µg/mL (≈ 50.5 µM); inhibition [5]: 100%; inhibition [6]: inactive; Ratio Ki [3]: > 100
Cc1cn([C@H]2C[C@H](n3nnnc3NCc3ccccc3)[C@@H](CO)O2)c(=O)[nH]c1=O | 2.3 | inhibition [1]: inactive; Ratio Ki [3]: > 100
Cc1cn([C@H]2C[C@H](n3cc(-c4ccc(Cl)cc4)nn3)[C@@H](CO)O2)c(=O)[nH]c1=S | 15 | 
Cc1cn([C@@H]2C[C@H](O)[C@@H](CNC(=S)Nc3ccccc3)O2)c(=O)[nH]c1=S |  | MIC99 [4]: > 100 µg/mL; inhibition [7]: inactive
Cc1cn([C@H]2C[C@H](NC(=S)Nc3ccc(Cl)c(C(F)(F)F)c3)[C@@H](CO)O2)c(=O)[nH]c1=O | 9.9 | 
Cc1cn([C@@H]2C[C@H](n3cc(-c4ccc(Cl)cc4)nn3)[C@@H](CO)O2)c(=O)[nH]c1=O | 35 | 
Cc1cn([C@H]2C[C@H](NC(=O)Nc3ccc(Cl)c(C(F)(F)F)c3)[C@@H](CO)O2)c(=O)[nH]c1=O | 2.8 | Ki [8]: 95 µM; Ratio Ki [3]: 34

— ChEMBL document CHEMBL1926583, “Synthesis and inhibitory activity of thymidine analogues targeting Mycobacterium tuberculosis thymidine monophosphate kinase” (Bioorg Med Chem, 2011)
